# Measurements pooled from the literature.
# Target: Mitogen-activated protein kinase kinase kinase 10 (MAP3K10, Homo sapiens, UniProt Q02779)
Structure (SMILES),test,conditions,remaining binding [%]
COc1cc(-c2cn(C3CCc4ccccc4N(CC(F)(F)F)C3=O)nn2)ccc1-n1ccc(C)n1 (stereo not drawn),"cell-free assay, competition with immobilised ligand",1 µM,96
CNC(=O)[C@@H]1CC[C@@H](n2c(-c3ccc4cnccc4c3)nc3ccc(C(=O)NCc4cccc(C(N)=O)c4)cc32)C1,"binding, competition with immobilised ligand",1 µM,86
CC1CCCN1c1nccc(-c2cnn3ncccc23)n1 (stereo not drawn),binding,1 µM,100
CNC(=O)c1ccc(Nc2ncc(C(F)(F)F)c(NCc3nccnc3N(C)S(C)(=O)=O)n2)cc1,"cell-free assay, competition with immobilised ligand",0.1 µM,68
c1cnn2ncc(-c3ccnc(N4CCC45COC5)n3)c2c1,binding,1 µM,100
C[C@H](c1ccnc(Nc2nc3ccc(-c4cc(N(C)C)ncn4)cc3[nH]2)c1)N1CCN(C(=O)CC(F)(F)F)CC1,"cell-free assay, competition with immobilised ligand",0.1 µM,100
Cc1cnc(Nc2ccc(C(=O)N3CCC(N4CCCC4)CC3)cc2)nc1-c1cc2ccccc2s1,"binding, competition with immobilised ligand",1 µM,0
COc1ccnn2ncc(-c3ccnc(N(C)C)n3)c12,binding,1 µM,78
O=C(Nc1c[nH]nc1C(=O)NC1CCNCC1)c1cc(F)cc(F)c1,"binding, competition with immobilised ligand",1 µM,100
Cc1cnn2ncc(-c3ccnc(N(C)C)n3)c2c1,binding,1 µM,100
O=C(c1ccc(Nc2ncc(Cl)c(-c3cc4ccccc4s3)n2)cc1)N1CCC(N2CCCC2)CC1,"binding, competition with immobilised ligand",1 µM,3.5
C=CC(=O)N1CCC(C(=O)NCC(=O)N2CCN(c3nc(-c4cnc(N)nc4C(F)F)nc(N4CCOCC4)n3)CC2)CC1,"binding, competition with immobilised ligand",1 µM,99
O=C(NCCCN1CCOCC1)c1ccc(Nc2nccc(-c3cc4ccccc4s3)n2)cc1,"binding, competition with immobilised ligand",1 µM,37
Cc1cc(-n2nc(Cc3cc(F)cc(C(F)(F)F)c3)nc2C)ccc1C(N)=O,"cell-free assay, competition with immobilised ligand",1 µM,95
COc1cnc(Nc2cccc(S(N)(=O)=O)c2)nc1N1CCN(c2ccccc2)CC1,"binding, competition with immobilised ligand",1 µM,89
C[C@@H](c1ccc(-n2cnc3c(N)ncnc32)cc1)N1CCc2nn(C)c(Cc3ccccc3)c2C1=O,"binding, competition with immobilised ligand",0.1 µM,82
C[C@H]1CCN(c2nccc(-c3cnn4ncccc34)n2)C1,binding,1 µM,100
COc1ccc2c(c1)O[C@H](c1ccc(OC)c(OC)c1)C[C@@H]2NC(=O)C1(c2ccc3c(c2)OC(F)(F)O3)CC1,"cell-free assay, competition with immobilised ligand",1 µM,97
N[C@H]1CCN(c2nccc(-c3cnn4ncccc34)n2)C1,binding,1 µM,92
Cc1c(NC(=O)c2cc(C(N)=O)nc3cc(F)ccc23)c(C(F)(F)F)nn1Cc1ccc(C#N)cc1,"cell-free assay, competition with immobilised ligand",1 µM,92
FC(F)(F)Oc1cccc(-c2cnc3ccc(-c4ccncc4)nn23)c1,"cell-free assay, competition with immobilised ligand",5 µM,58
